Results reported in ChEMBL document CHEMBL5247575 (J Med Chem, 2018).

How the values were obtained:
[1] = system: Acinetobacter baumannii; test: Synergistic antibacterial activity against ADC deleted Acinetobacter baumannii transfected with pWH1266 producing OXA-24/40 assessed as cefepime MIC at 4 ug/ml by broth microdilution method; format: functional; settings: dose 4 µg/ml
[2] = system: Klebsiella pneumoniae; test: Synergistic antibacterial activity against Klebsiella pneumoniae 729/1679 producing KPC-3 assessed as cefepime MIC at 4 ug/ml by broth microdilution method; format: functional; settings: dose 4 µg/ml
Method in brief: (§1)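 Broth microdilution per CLSI guidelines, using custom frozen panels. […] Each partner drug was also tested alone. MICs were run in triplicate and the modal value is reported.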

[3] = system: Klebsiella pneumoniae; test: Synergistic antibacterial activity against Klebsiella pneumoniae 776/1742 producing KPC-2 assessed as meropenem MIC at 8 ug/ml by broth microdilution method; format: functional; settings: dose 8 µg/ml
[4] = system: Pseudomonas aeruginosa; test: Synergistic antibacterial activity against Pseudomonas aeruginosa CL232 assessed as meropenem MIC at 4 ug/ml by broth microdilution method; format: functional; settings: dose 4 µg/ml
[5] = system: Escherichia coli; test: Antibacterial activity against Escherichia coli DH10B by broth microdilution method; format: functional
[6] = system: Acinetobacter baumannii; test: Synergistic antibacterial activity against Acinetobacter baumannii PR359 producing OXA-23 assessed as cefepime MIC at 4 ug/ml by broth microdilution method; format: functional; settings: dose 4 µg/ml
[7] = system: Klebsiella pneumoniae; test: Synergistic antibacterial activity against Klebsiella pneumoniae 729/1679 producing KPC-3 assessed as meropenem MIC at 8 ug/ml by broth microdilution method; format: functional; settings: dose 8 µg/ml; method in brief: as §1
[8] = system: Acinetobacter baumannii; test: Synergistic antibacterial activity against ADC deleted Acinetobacter baumannii transfected with pWH1266 OXA-23 assessed as cefepime MIC at 8 ug/ml by broth microdilution method; format: functional; settings: dose 8 µg/ml
[9] = system: Escherichia coli; test: Synergistic antibacterial activity against Escherichia coli DH10B transfected with pBC SK (-) KPC-3 assessed as meropenem MIC at 8 ug/ml by broth microdilution method; format: functional; settings: dose 8 µg/ml
[10] = system: Klebsiella pneumoniae; test: Synergistic antibacterial activity against Klebsiella pneumoniae jefferson 1775 producing OXA-48 assessed as cefepime MIC at 8 ug/ml by broth microdilution method; format: functional; settings: dose 8 µg/ml
[11] = system: Escherichia coli; test: Synergistic antibacterial activity against Escherichia coli DH10B transfected with pBC SK (-) OXA-48 assessed as cefepime MIC at 4 ug/ml by broth microdilution method; format: functional; settings: dose 4 µg/ml; method in brief: as §1
[12] = system: Escherichia coli; test: Synergistic antibacterial activity against Escherichia coli DH10B transfected with pBC SK (-) KPC-2 assessed as cefepime MIC at 4 ug/ml by broth microdilution method; format: functional; settings: dose 4 µg/ml
[13] = system: Escherichia coli; test: Synergistic antibacterial activity against Escherichia coli DH10B transfected with pBC SK (-) OXA-48 assessed as cefepime MIC at 8 ug/ml by broth microdilution method; format: functional; settings: dose 8 µg/ml; method in brief: as §1
[14] = system: Pseudomonas aeruginosa; test: Synergistic antibacterial activity against Pseudomonas aeruginosa 839 assessed as meropenem MIC at 8 ug/ml by broth microdilution method; format: functional; settings: dose 8 µg/ml
[15] = system: Klebsiella pneumoniae; test: Synergistic antibacterial activity against Klebsiella pneumoniae 1398/2291 producing KPC-3 assessed as cefepime MIC at 8 ug/ml by broth microdilution method; format: functional; settings: dose 8 µg/ml; method in brief: as §1
[16] = system: Klebsiella pneumoniae; test: Synergistic antibacterial activity against Klebsiella pneumoniae CAV 1543 producing OXA-48 assessed as cefepime MIC at 8 ug/ml by broth microdilution method; format: functional; settings: dose 8 µg/ml
[17] = system: Acinetobacter baumannii; test: Synergistic antibacterial activity against Acinetobacter baumannii PR381 producing OXA-24/40 assessed as cefepime MIC at 4 ug/ml by broth microdilution method; format: functional; settings: dose 4 µg/ml
[18] = system: Acinetobacter baumannii; test: Synergistic antibacterial activity against Acinetobacter baumannii PR448 producing OXA-23 assessed as cefepime MIC at 8 ug/ml by broth microdilution method; format: functional; settings: dose 8 µg/ml
Method in brief: (§2)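 Broth microdilution per CLSI guidelines in frozen panels. Test compound held at fixed 8 mg/L while the partner β-lactam concentration was increased. Run in triplicate; modal MIC reported.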

[19] = system: Escherichia coli; test: Synergistic antibacterial activity against Escherichia coli DH10B transfected with pBR322-catI-KPC-2 assessed as cefepime MIC at 8 ug/ml by broth microdilution method; format: functional; settings: dose 8 µg/ml; method in brief: as §1
[20] = system: Escherichia coli; test: Synergistic antibacterial activity against Escherichia coli DH10B transfected with pBR322-catI-KPC-2 assessed as cefepime MIC at 4 ug/ml by broth microdilution method; format: functional; settings: dose 4 µg/ml; method in brief: as §1
[21] = system: Acinetobacter baumannii; test: Synergistic antibacterial activity against Acinetobacter baumannii PR420 producing OXA-23/24/40 assessed as cefepime MIC at 8 ug/ml by broth microdilution method; format: functional; settings: dose 8 µg/ml
[22] = system: Klebsiella pneumoniae; test: Synergistic antibacterial activity against Klebsiella pneumoniae 11978 producing OXA-48 assessed as meropenem MIC at 8 ug/ml by broth microdilution method; format: functional; settings: dose 8 µg/ml; method in brief: as §1
[23] = system: Acinetobacter baumannii; test: Synergistic antibacterial activity against Acinetobacter baumannii PR363 producing OXA-23 assessed as meropenem MIC at 8 ug/ml by broth microdilution method; format: functional; settings: dose 8 µg/ml
[24] = system: Klebsiella pneumoniae; test: Synergistic antibacterial activity against Klebsiella pneumoniae 1354/2241 producing KPC-3 assessed as meropenem MIC at 8 ug/ml by broth microdilution method; format: functional; settings: dose 8 µg/ml; method in brief: as §1
[25] = system: Acinetobacter baumannii; test: Synergistic antibacterial activity against Acinetobacter baumannii PR359 producing OXA-23 assessed as meropenem MIC at 8 ug/ml by broth microdilution method; format: functional; settings: dose 8 µg/ml; method in brief: as §2
[26] = system: Klebsiella pneumoniae; test: Synergistic antibacterial activity against Klebsiella pneumoniae 1315/2198 producing KPC-3 assessed as cefepime MIC at 4 ug/ml by broth microdilution method; format: functional; settings: dose 4 µg/ml; method in brief: as §1
[27] = system: Acinetobacter baumannii; test: Synergistic antibacterial activity against Acinetobacter baumannii PR474 producing OXA-23/24/40 assessed as cefepime MIC at 8 ug/ml by broth microdilution method; format: functional; settings: dose 8 µg/ml
[28] = system: Klebsiella pneumoniae; test: Synergistic antibacterial activity against Klebsiella pneumoniae jefferson 1773 producing OXA-181 assessed as meropenem MIC at 4 ug/ml by broth microdilution method; format: functional; settings: dose 4 µg/ml
[29] = system: Escherichia coli; test: Synergistic antibacterial activity against Escherichia coli DH10B assessed as meropenem MIC at 8 ug/ml by broth microdilution method; format: functional; settings: dose 8 µg/ml
[30] = system: Escherichia coli; test: Synergistic antibacterial activity against Escherichia coli DH10B transfected with pBC SK (-) PDC-3 assessed as meropenem MIC at 8 ug/ml by broth microdilution method; format: functional; settings: dose 8 µg/ml; method in brief: as §1
[31] = system: Pseudomonas aeruginosa; test: Synergistic antibacterial activity against Pseudomonas aeruginosa 776 assessed as meropenem MIC at 8 ug/ml by broth microdilution method; format: functional; settings: dose 8 µg/ml
[32] = system: Bacteria; test: Inhibition of bacteria PDC-3 assessed as half life using nitrocefin as substrate
[33] = system: Acinetobacter baumannii; test: Synergistic antibacterial activity against Acinetobacter baumannii PR323 producing OXA-24/40 assessed as cefepime MIC at 8 ug/ml by broth microdilution method; format: functional; settings: dose 8 µg/ml
[34] = system: Klebsiella pneumoniae; test: Synergistic antibacterial activity against Klebsiella pneumoniae 776/1742 producing KPC-2 assessed as cefepime MIC at 4 ug/ml by broth microdilution method; format: functional; settings: dose 4 µg/ml
[35] = system: Escherichia coli; test: Synergistic antibacterial activity against Escherichia coli DH10B transfected with pBC SK (-) KPC-2 assessed as meropenem MIC at 8 ug/ml by broth microdilution method; format: functional; settings: dose 8 µg/ml
[36] = system: Escherichia coli; test: Synergistic antibacterial activity against Escherichia coli DH10B transfected with pBC SK (-) KPC-2 assessed as cefepime MIC at 8 ug/ml by broth microdilution method; format: functional; settings: dose 8 µg/ml
[37] = system: Escherichia coli; test: Synergistic antibacterial activity against Escherichia coli DH10B transfected with pBR322-catI-KPC-2 assessed as meropenem MIC at 8 ug/ml by broth microdilution method; format: functional; settings: dose 8 µg/ml; method in brief: as §1
[38] = system: Klebsiella pneumoniae; test: Synergistic antibacterial activity against Klebsiella pneumoniae 440/1360 producing KPC-2 assessed as cefepime MIC at 4 ug/ml by broth microdilution method; format: functional; settings: dose 4 µg/ml; method in brief: as §1

Row | SMILES | MIC [1] [µg/mL] | MIC [2] [µg/mL] | MIC [3] [µg/mL] | MIC [4] [µg/mL] | MIC [6] [µg/mL] | MIC [7] [µg/mL] | MIC [8] [µg/mL] | MIC [9] [µg/mL] | MIC [10] [µg/mL] | MIC [11] [µg/mL] | MIC [12] [µg/mL] | MIC [13] [µg/mL] | MIC [14] [µg/mL] | MIC [15] [µg/mL] | MIC [16] [µg/mL] | MIC [17] [µg/mL] | MIC [18] [µg/mL] | MIC [19] [µg/mL] | MIC [20] [µg/mL] | MIC [21] [µg/mL] | other results
1 | N#C[C@@H]1CC[C@@H]2CN1C(=O)N2OS(=O)(=O)[O-].[Na+] | 16 | 0.5 | 0.25 | 16 | 8 | ≤ 0.12 | 2 | ≤ 0.12 | ≤ 0.12 | ≤ 0.12 | ≤ 0.12 | ≤ 0.12 | 1 | 0.25 | 0.25 | 16 | 4 | ≤ 0.12 | ≤ 0.12 | > 16 | MIC [5]: > 16 µg/mL; MIC [22]: ≤ 0.12 µg/mL; MIC [23]: 2 µg/mL; MIC [24]: ≤ 0.12 µg/mL; MIC [25]: 4 µg/mL; MIC [26]: 0.25 µg/mL; MIC [27]: 8 µg/mL; MIC [28]: 0.25 µg/mL; MIC [29]: ≤ 0.12 µg/mL; MIC [30]: ≤ 0.12 µg/mL; MIC [31]: > 16 µg/mL; T1/2 [32]: 4.1 min; MIC [33]: > 16 µg/mL; MIC [34]: 1 µg/mL; MIC [35]: ≤ 0.12 µg/mL; MIC [36]: ≤ 0.12 µg/mL; MIC [37]: ≤ 0.12 µg/mL; MIC [38]: 0.5 µg/mL
2 | O=C(NNC(=O)[C@@H]1CC[C@@H]2CN1C(=O)N2OS(=O)(=O)O)[C@@H]1CCNC1 | 16 | ≤ 0.12 | ≤ 0.12 | > 16 | 8 | ≤ 0.12 | 16 | ≤ 0.12 | ≤ 0.12 | ≤ 0.12 | ≤ 0.12 | ≤ 0.12 | ≤ 0.12 | ≤ 0.12 | ≤ 0.12 | 16 | 8 | ≤ 0.12 | ≤ 0.12 | > 16 | MIC [22]: ≤ 0.12 µg/mL; MIC [23]: > 16 µg/mL; MIC [24]: ≤ 0.12 µg/mL; MIC [25]: > 16 µg/mL; MIC [26]: ≤ 0.12 µg/mL; MIC [27]: 8 µg/mL; MIC [29]: ≤ 0.12 µg/mL; MIC [30]: ≤ 0.12 µg/mL; MIC [31]: 16 µg/mL; T1/2 [32]: 2.9 min; MIC [33]: 8 µg/mL; MIC [34]: ≤ 0.12 µg/mL; MIC [35]: ≤ 0.12 µg/mL; MIC [36]: ≤ 0.12 µg/mL; MIC [37]: ≤ 0.12 µg/mL; MIC [38]: ≤ 0.12 µg/mL
